Measured values of several laboratories.
Lines come from different studies, so protocols differ.
Sample: PAMPA

Compound	tested at	time	pH	Papp
Cc1c(S(=O)(=O)N2CCC(C)CC2)cc(C(=O)NCc2cccnc2N2CCCC2)n1C	–	–	–	32.8 ×10⁻⁶ cm/s
C=C(CC(=O)OCc1oc(=O)oc1C)C(=O)OCc1oc(=O)oc1C	10 µM	4 h	–	~15 ×10⁻⁶ cm/s
CCCCCOC(=O)c1ccc(O)cc1	5 µM	–	pH 7.4	4.28 ×10⁻⁶ cm/s
C=C(CC(=O)OCc1oc(=O)oc1C)C(=O)OC	10 µM	4 h	–	~15 ×10⁻⁶ cm/s
Cc1[nH]c(C)c(S(=O)(=O)Nc2ccc(C(F)(F)F)c(Cl)c2)c1C(=O)N(C)C	–	–	–	11 ×10⁻⁶ cm/s
Cc1c(S(=O)(=O)N2CCn3nccc3C2)cc(C(=O)NCc2cccnc2N2CCCC2)n1C	–	–	–	27.9 ×10⁻⁶ cm/s
CCCCCCCCOC(=O)c1ccc(O)cc1	5 µM	–	pH 7.4	0.73 ×10⁻⁶ cm/s
Cc1c(S(=O)(=O)N2CCc3n[nH]cc3C2)cc(C(=O)NCc2c(F)ccc3cnn(C)c23)n1C	–	–	–	11 ×10⁻⁶ cm/s
CCCCCCCOC(=O)c1ccc(O)cc1	5 µM	–	pH 7.4	1.9 ×10⁻⁶ cm/s
C=C(CC(=O)OCOC(=O)C(C)(C)C)C(=O)OCOC(=O)C(C)(C)C	10 µM	4 h	pH 7.4	> 10 ×10⁻⁶ cm/s
O=C(OCc1ccccc1)c1ccc(O)cc1	5 µM	–	pH 7.4	3.79 ×10⁻⁶ cm/s
COc1ccccc1CNC(=O)c1cc(S(=O)(=O)N2CCn3nccc3C2)c(C)n1C	–	–	–	22.9 ×10⁻⁶ cm/s
C=C(CC(=O)OCOC(=O)OC(C)C)C(=O)OC	10 µM	4 h	pH 7.4	> 10 ×10⁻⁶ cm/s
CCCOC(=O)c1ccc(O)cc1	5 µM	–	pH 7.4	7.04 ×10⁻⁶ cm/s
Cc1c(S(=O)(=O)N2CCn3cncc3C2)cc(C(=O)NCc2c(F)ccnc2N2CCCC2)n1C	–	–	–	19.1 ×10⁻⁶ cm/s
Cc1[nH]c(C)c(S(=O)(=O)Nc2ccc(C(F)(F)F)c(Cl)c2Cl)c1C(=O)N1CCC(F)(F)C1	–	–	–	0.18 ×10⁻⁶ cm/s
